According to ChEMBL document CHEMBL1153402, “Pyrido[2,3-e]-1,2,4-triazolo[4,3-a]pyrazin-1-one as a new scaffold to develop potent and selective human A3 adenosine receptor antagonists. Synthesis, pharmacological evaluation, and ligand-receptor modeling studies” (J Med Chem, 2009):
Values belong to the compound of their own block, whether it stands above or below them.

Assays:
[1] = target: T1, Adenosine receptor A3 (Homo sapiens) (UniProt P0DMS8); assay: Displacement of [125I]AB-MECA from human cloned adenosine A3 receptor expressed in CHO cells at 1 uM; type: cell-based
T1 sequence (whole entry): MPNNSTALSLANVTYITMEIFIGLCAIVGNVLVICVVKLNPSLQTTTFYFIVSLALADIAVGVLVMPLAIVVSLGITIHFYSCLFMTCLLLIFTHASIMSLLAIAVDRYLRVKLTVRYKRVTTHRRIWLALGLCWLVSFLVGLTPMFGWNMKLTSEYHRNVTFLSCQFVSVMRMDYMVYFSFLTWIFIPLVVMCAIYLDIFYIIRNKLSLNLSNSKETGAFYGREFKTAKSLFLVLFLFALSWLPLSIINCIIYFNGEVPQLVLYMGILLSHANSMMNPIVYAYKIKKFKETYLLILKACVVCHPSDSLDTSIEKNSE
Procedure, shortened: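 IC50 from five displacer concentrations, each in triplicate, by nonlinear regression; Ki by Cheng–Prusoff. Ki as mean of four separate assays, each in triplicate; single-point values as percent inhibition of specific binding at 1 μM.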

[2] = target: T2, Adenosine receptor A1 (Bos taurus) (UniProt P28190); assay: Displacement of [3H]DPCPX from bovine brain cortical membrane adenosine A1 receptor at 20 uM
T2 sequence (whole entry): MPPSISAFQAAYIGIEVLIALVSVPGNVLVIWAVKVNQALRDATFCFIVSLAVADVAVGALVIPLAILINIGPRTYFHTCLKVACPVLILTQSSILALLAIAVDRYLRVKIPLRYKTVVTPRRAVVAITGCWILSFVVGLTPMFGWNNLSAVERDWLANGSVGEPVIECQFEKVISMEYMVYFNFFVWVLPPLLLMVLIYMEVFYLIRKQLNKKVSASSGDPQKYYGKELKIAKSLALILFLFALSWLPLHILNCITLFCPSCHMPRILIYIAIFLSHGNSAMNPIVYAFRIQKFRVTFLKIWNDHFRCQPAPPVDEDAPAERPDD
Procedure, shortened: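 Bovine cerebral cortical membranes; [3H]DPCPX displacement (Kd 0.3 nM). IC50 from five displacer concentrations in triplicate; Ki by Cheng–Prusoff, mean of four assays.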

Bos taurus [3] = species on record: Bos taurus; assay: Displacement of [3H]CGS 21680 from bovine striatal membrane adenosine A2A receptor at 20 uM
Procedure, shortened: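 IC50 from five concentrations in triplicate, nonlinear regression; Ki via Cheng–Prusoff from four assays. Single-point values as percent inhibition at 20 μM.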

[4] = Displacement of [3H]CGS 21680 from bovine striatal membrane adenosine A2A receptor; set-up: species or system Bos taurus
[5] = target: T2, Adenosine receptor A1 (Bos taurus); assay: Displacement of [3H]DPCPX from bovine brain cortical membrane adenosine A1 receptor at 10 uM
Bos taurus [6] = species on record: Bos taurus; assay: Displacement of [3H]CGS 21680 from bovine striatal membrane adenosine A2A receptor at 10 uM
Adenosine receptor A3 = target: T3, Adenosine receptor A3 (Homo sapiens, UniProt P0DMS8); assay: Displacement of [125I]AB-MECA from human cloned adenosine A3 receptor expressed in CHO cells; type: cell-based
T3 sequence (P0DMS8 whole entry): T1 sequence (whole entry)

Adenosine receptor A1 [7] = target: T4, Adenosine receptor A1 (Homo sapiens, UniProt P30542); assay: Displacement of [3H]DPCPX from human cloned adenosine A1 receptor expressed in CHO cells; type: cell-based
T4 sequence (P30542 whole entry): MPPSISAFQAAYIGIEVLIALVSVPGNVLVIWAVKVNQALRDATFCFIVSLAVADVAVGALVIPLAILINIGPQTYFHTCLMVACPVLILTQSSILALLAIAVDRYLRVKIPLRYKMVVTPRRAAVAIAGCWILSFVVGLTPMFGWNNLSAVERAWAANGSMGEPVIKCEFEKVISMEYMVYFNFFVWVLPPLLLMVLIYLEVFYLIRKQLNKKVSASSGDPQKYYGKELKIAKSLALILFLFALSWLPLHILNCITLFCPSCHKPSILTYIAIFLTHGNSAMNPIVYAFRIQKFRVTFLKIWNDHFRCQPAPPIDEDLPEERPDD

[8] = target: T5, Adenosine receptor A1 (Homo sapiens) (UniProt P30542); assay: Displacement of [3H]DPCPX from human cloned adenosine A1 receptor expressed in CHO cells at 10 uM; type: cell-based
T5 sequence (whole entry): T4 sequence (P30542 whole entry)
Procedure, shortened: (§1)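 CHO cell membranes stably expressing hA1 or hA2A; radioligands [3H]DPCPX (hA1, Kd 3 nM) and [3H]NECA (hA2A, Kd 30 nM). IC50 from five displacer concentrations in triplicate, nonlinear regression; Ki by Cheng–Prusoff; four separate assays. Single-point values as percent inhibition of specific binding at 10 μM.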

Adenosine receptor A2a [9] = target: T6, Adenosine receptor A2a (Homo sapiens, UniProt P29274); assay: Displacement of [3H]NECA from human cloned adenosine A2A receptor expressed in CHO cells at 10 uM; type: cell-based; procedure, shortened: as §1
Adenosine receptor A1 [10] = target: T7, Adenosine receptor A1 (Bos taurus, UniProt P28190); assay: Displacement of [3H]DPCPX from bovine brain cortical membrane adenosine A1 receptor
T7 sequence (P28190 whole entry): T2 sequence (whole entry)

Adenosine receptor A2a [11] = target: T6, Adenosine receptor A2a; assay: Displacement of [3H]NECA from human cloned adenosine A2A receptor expressed in CHO cells; type: cell-based

T6 sequence (P29274 whole entry): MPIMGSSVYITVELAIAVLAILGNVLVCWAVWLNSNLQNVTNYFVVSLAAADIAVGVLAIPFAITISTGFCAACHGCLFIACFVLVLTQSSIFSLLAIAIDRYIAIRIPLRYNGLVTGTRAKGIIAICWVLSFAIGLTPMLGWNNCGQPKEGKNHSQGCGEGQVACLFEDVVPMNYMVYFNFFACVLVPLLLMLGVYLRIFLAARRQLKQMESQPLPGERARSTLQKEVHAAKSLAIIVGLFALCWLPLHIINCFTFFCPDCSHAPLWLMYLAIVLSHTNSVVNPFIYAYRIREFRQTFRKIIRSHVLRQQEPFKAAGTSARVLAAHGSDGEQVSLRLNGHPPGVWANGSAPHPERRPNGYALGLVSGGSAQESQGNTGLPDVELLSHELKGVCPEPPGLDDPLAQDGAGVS

SMILES: CCCn1c(=O)c2[nH]c(C3CCCC3)nc2n(CCC)c1=O [1,3-DIPROPYL-8-CYCLOPENTYLXANTHINE [DPCPX]]
Ki [4]: 337 nM

SMILES: O=C(c1ccccc1)N(C(=O)c1ccccc1)c1nc2c([N+](=O)[O-])cccc2n2c(=O)n(-c3ccccc3)nc12
Activity [1]: 27%
Activity [5]: 39%
Activity (Bos taurus [6]): 0%

SMILES: COc1ccc(-n2nc3c(N(C(=O)c4ccccc4)C(=O)c4ccccc4)nc4ncccc4n3c2=O)cc1
Activity [2]: 17%
Activity [8]: 0%
Activity (Bos taurus [3]): 0%
Ki (Adenosine receptor A3): 7.75 nM
Activity (Adenosine receptor A2a [9]): 0%

SMILES: COc1ccc(-n2nc3c(N)nc4ncccc4n3c2=O)cc1
Ki (Adenosine receptor A3): 158 nM
Ki (Adenosine receptor A1 [10]): 1100 nM
Ki [4]: 413 nM

SMILES: O=c1n(-c2ccccc2)nc2c(NC3CCCC3)nc3c([N+](=O)[O-])cccc3n12
Ki (Adenosine receptor A3): 116 nM

SMILES: O=C(Nc1nc2ncccc2n2c(=O)n(-c3ccccc3)nc12)c1ccccc1
Activity [8]: 8%
Ki (Adenosine receptor A3): 70.3 nM
Ki (Adenosine receptor A2a [11]): 2240 nM
Ki (Adenosine receptor A1 [10]): 152 nM
Ki [4]: 7100 nM

SMILES: CC(=O)Nc1nc2c([N+](=O)[O-])cccc2n2c(=O)n(-c3ccccc3)nc12
Activity [1]: 18%
Activity (Bos taurus [6]): 36%

SMILES: O=c1n(-c2ccccc2)nc2c(NC3CCCCC3)nc3c([N+](=O)[O-])cccc3n12
Ki (Adenosine receptor A3): 281 nM

SMILES: O=c1[nH]c2c([N+](=O)[O-])cccc2n2c(=O)n(-c3ccc(O)cc3)nc12
Activity [1]: 21%

SMILES: O=C(Cc1ccccc1)Nc1nc2ncccc2n2c(=O)n(-c3ccccc3)nc12
Activity [8]: 37%
Ki (Adenosine receptor A3): 11.7 nM
Ki (Adenosine receptor A2a [11]): 208 nM
Ki (Adenosine receptor A1 [10]): 7.15 nM
Ki [4]: 414 nM

SMILES: O=C(Nc1nc2c([N+](=O)[O-])cccc2n2c(=O)n(-c3ccccc3)nc12)c1ccccc1
Activity [5]: 32%
Activity (Bos taurus [6]): 0%

SMILES: Nc1nc2c([N+](=O)[O-])cccc2n2c(=O)n(-c3ccc(O)cc3)nc12
Activity [1]: 45%

SMILES: COc1ccc(-n2nc3c(N(C(=O)c4ccccc4)C(=O)c4ccccc4)nc4c([N+](=O)[O-])cccc4n3c2=O)cc1
Activity [5]: 20%
Activity (Bos taurus [6]): 0%

SMILES: COc1ccc(-n2nc3c(NC(C)=O)nc4ncccc4n3c2=O)cc1
Activity [2]: 56%
Activity [8]: 48%
Activity (Bos taurus [3]): 19%
Ki (Adenosine receptor A3): 41 nM
Activity (Adenosine receptor A2a [9]): 29%

SMILES: O=C(c1ccccc1)N(C(=O)c1ccccc1)c1nc2ncccc2n2c(=O)n(-c3ccccc3)nc12
Activity (Bos taurus [3]): 12%
Ki (Adenosine receptor A3): 335 nM
Ki (Adenosine receptor A1 [10]): 70.7 nM

SMILES: Nc1nc2ncccc2n2c(=O)n(-c3ccc(O)cc3)nc12
Ki (Adenosine receptor A3): 1340 nM
Ki (Adenosine receptor A1 [10]): 112 nM
Ki [4]: 832 nM

SMILES: COc1ccc(-n2nc3c(NC(C)=O)nc4c([N+](=O)[O-])cccc4n3c2=O)cc1
Activity [1]: 36%
Activity [5]: 0%
Activity (Bos taurus [6]): 7%

SMILES: CCOC(=O)c1ccc(-n2nc3c(N)nc4ncccc4n3c2=O)cc1
Activity [1]: 0%
Activity [2]: 39%
Activity (Bos taurus [3]): 17%

SMILES: COc1ccc(-n2nc3c(NC(=O)c4ccccc4)nc4c([N+](=O)[O-])cccc4n3c2=O)cc1
Activity [5]: 35%
Activity (Bos taurus [6]): 15%

SMILES: Nc1nc2ncccc2n2c(=O)n(-c3ccc(F)cc3)nc12
Ki (Adenosine receptor A3): 490 nM
Ki (Adenosine receptor A1 [10]): 181 nM
Ki [4]: 1510 nM

The remaining lines, values ahead:

Activity [1]: 0%
Activity [2]: 30%
Activity (Bos taurus [3]): 7%
SMILES: O=C(O)c1ccc(-n2nc3c(=O)[nH]c4ncccc4n3c2=O)cc1

Activity [2]: 26%
Activity (Bos taurus [3]): 0%
Ki (Adenosine receptor A3): 3.3 nM
Ki (Adenosine receptor A1 [7]): 114 nM
SMILES: COc1ccc(-n2nc3c(=O)[nH]c4ncccc4n3c2=O)cc1

Activity (Bos taurus [3]): 59%
Ki (Adenosine receptor A3): 138 nM
Ki (Adenosine receptor A1 [10]): 14 nM
SMILES: CC(=O)Nc1nc2ncccc2n2c(=O)n(-c3ccccc3)nc12

Activity (Bos taurus [3]): 12%
Ki (Adenosine receptor A3): 251 nM
Activity (Adenosine receptor A2a [9]): 0%
Ki (Adenosine receptor A1 [10]): 145 nM
SMILES: O=c1[nH]c2ncccc2n2c(=O)n(-c3ccccc3)nc12

Activity [8]: 36%
Ki (Adenosine receptor A3): 8.4 nM
Ki (Adenosine receptor A2a [11]): 208 nM
Ki (Adenosine receptor A1 [10]): 0.47 nM
Ki [4]: 510 nM
SMILES: O=c1n(-c2ccccc2)nc2c(NC3CCCC3)nc3ncccc3n12

Activity [8]: 37%
Ki (Adenosine receptor A3): 15.5 nM
Ki (Adenosine receptor A2a [11]): 211 nM
Ki (Adenosine receptor A1 [10]): 0.38 nM
Ki [4]: 199 nM
SMILES: O=c1n(-c2ccccc2)nc2c(NC3CCCCC3)nc3ncccc3n12

Activity [1]: 0%
Activity [2]: 16%
Activity (Bos taurus [3]): 0%
SMILES: CCOC(=O)c1ccc(-n2nc3c(=O)[nH]c4ncccc4n3c2=O)cc1

Ki (Adenosine receptor A3): 656 nM
Ki (Adenosine receptor A1 [10]): 3.1 nM
Ki [4]: 92.6 nM
SMILES: Nc1nc2ncccc2n2c(=O)n(-c3ccccc3)nc12

Ki (Adenosine receptor A3): 279 nM
SMILES: O=c1[nH]c2c([N+](=O)[O-])cccc2n2c(=O)n(-c3ccccc3)nc12

Activity [1]: 32%
Activity (Bos taurus [3]): 0%
Ki (Adenosine receptor A1 [10]): 449 nM
SMILES: O=c1[nH]c2ncccc2n2c(=O)n(-c3ccc(O)cc3)nc12

Activity (Bos taurus [3]): 26%
Ki (Adenosine receptor A3): 590 nM
Ki (Adenosine receptor A1 [10]): 306 nM
SMILES: O=c1[nH]c2ncccc2n2c(=O)n(-c3ccc(F)cc3)nc12
